Data from publication PMC6071421 (Journal of investigative medicine : the official …, 2017).

Target: T1, FFA2 (GPR43; Ffar2) (Mus musculus, UniProt Q8VCK6)
T1 sequence (Q8VCK6 1-330): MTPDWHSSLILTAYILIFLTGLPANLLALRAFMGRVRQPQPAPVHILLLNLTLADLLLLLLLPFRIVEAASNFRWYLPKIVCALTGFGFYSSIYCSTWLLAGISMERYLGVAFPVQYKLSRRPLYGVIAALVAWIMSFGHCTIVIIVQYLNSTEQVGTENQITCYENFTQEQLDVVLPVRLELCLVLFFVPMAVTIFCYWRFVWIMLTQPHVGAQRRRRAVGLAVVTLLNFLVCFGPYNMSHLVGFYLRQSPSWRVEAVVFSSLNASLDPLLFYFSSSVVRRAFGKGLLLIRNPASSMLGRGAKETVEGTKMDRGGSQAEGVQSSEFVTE
Assay: Ca2+ mobilization, Fluo-8, fluorometric imaging plate reader, beta TC3 cells
Assay type: cell-based
Conditions: agonist; endogenous receptor in beta TC3 cells; N = 13
Outline: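 Mouse βTC3 β cells (express Ffar2 but not Ffar3) loaded with 5 μM Fluo-8 for 60 min at 37°C. Test compounds were added as serial dilutions, each concentration in quadruplicate, and fluorescence was read on a FLIPR. Response was delta F/f: (post-stimulation max − pre-stimulation min)/pre-stimulation min. pEC50 and Emax came from non-linear regression. Experiments were repeated in triplicate.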

`CC(=O)O` [Acetate] was tested, and the pEC50 was 2.32±0.21 -log M.
